“Also recorded” adds a separate entry of the source. Where two headings read alike, the source gives them in different places.
How the values were obtained:
[1] = cited from earlier work
[2] = test system: CYP2C8; conditions: IPE 4 g/day; cited from earlier work
[3] = test system: serum TG levels; conditions: IPE 4 g/day, MARINE and ANCHOR studies; cited from earlier work
[4] = test system: CYP2C9; conditions: IPE 4 g/day; cited from earlier work
[5] = target: cytochrome P450 (CYP) 2C19 (Homo sapiens, UniProt P33261); assay: Drug-drug interaction of IPE with omeprazole, a CYP2C19 substrate; assay type: in vivo, human (healthy adult subjects); conditions: IPE 4 g/day at steady state, omeprazole 40 mg/day
Chain of cytochrome P450 (CYP) 2C19 (P33261 whole entry): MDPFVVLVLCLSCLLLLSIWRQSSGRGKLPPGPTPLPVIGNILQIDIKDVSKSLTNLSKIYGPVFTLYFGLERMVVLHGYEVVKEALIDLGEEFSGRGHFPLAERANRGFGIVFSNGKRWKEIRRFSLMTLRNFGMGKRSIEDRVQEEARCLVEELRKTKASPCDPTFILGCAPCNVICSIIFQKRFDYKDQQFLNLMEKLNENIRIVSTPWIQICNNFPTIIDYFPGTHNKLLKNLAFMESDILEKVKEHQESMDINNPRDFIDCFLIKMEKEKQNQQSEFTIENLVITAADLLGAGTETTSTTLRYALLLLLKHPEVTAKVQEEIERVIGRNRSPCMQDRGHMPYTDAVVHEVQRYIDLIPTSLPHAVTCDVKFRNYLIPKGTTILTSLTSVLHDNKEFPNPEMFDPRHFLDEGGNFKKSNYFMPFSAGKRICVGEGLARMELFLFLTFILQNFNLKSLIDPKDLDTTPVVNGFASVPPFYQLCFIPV

[6] = Safety assessments; assay type: in vivo, human (healthy adult subjects); conditions: healthy subjects
Summary of the method: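 Open-label single-centre phase I crossover, healthy adults. Oral H+/K+ ATPase inhibitor 40-mg delayed-release capsule once daily, 1 h before breakfast, days 1–7 and 19–25. Omega-3 ethyl ester 4 g/day as two 1-g capsules twice daily with or after meals, days 12–29. Monitored adverse events, chemistry, hematology, urinalysis, blood pressure, heart rate, respiratory rate, oral temperature and physical examinations.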

[7] = test system: CYP3A4; conditions: IPE 4 g/day; cited from earlier work
[8] = assay type: in vivo, human (healthy adult subjects); conditions: for K el: omeprazole 40 mg/day, mean (SD), n = 28
[9] = healthy subjects; cited from earlier work

CC/C=C\C/C=C\C/C=C\C/C=C\C/C=C\CCCC(=O)O [EPA, eicosapentaenoic acid]
Unesterified fraction of total EPA in plasma [1]: < 1%
Time to peak plasma concentrations of EPA ([1]; following oral dosing of IPE): approximately 5 h

CC/C=C\C/C=C\C/C=C\C/C=C\C/C=C\CCCC(=O)OCC [IPE, eicosapentaenoic acid ethyl ester]
Effect of IPE on AUC or C max of rosiglitazone (CYP2C8 substrate) [2]: did not display a significant effect
Effect on LDL-C levels [3]: without significantly increasing
Effect on serum TG levels [3]: significantly reduce
Effect of IPE on AUC or C max of warfarin (CYP2C9 substrate) [4]: did not display a significant effect
Effect of IPE on AUC0–24 and C max of omeprazole (CYP2C19 substrate) [5]: did not significantly change; also recorded: did not inhibit
Safety and tolerability of co-administration of IPE with omeprazole ([6]; IPE 4 g/day with omeprazole 40 mg/day): safe and well tolerated
Effect of IPE on AUC or C max of atorvastatin (CYP3A4 substrate) [7]: did not display a significant effect

COc1ccc2[nH]c([S+]([O-])Cc3ncc(C)c(OC)c3C)nc2c1 (centres unmarked) [Omeprazole]
AUC(0-t) ([8]; human, plasma, po, 40 mg/day): 3610 ng·h/mL
K el ([8]; with icosapent ethyl 4 g/day (day 25)): 0.62 (0.26) L/h
K el ([8]; without IPE (day 7)): 0.56 (0.22) L/h
Tolerability of omeprazole alone ([6]; omeprazole 40 mg/day): well tolerated
Elimination half-life [9]: 30 to 60 min

— publication PMC4153963 (Drugs in R&D, 2014)
